Results gathered from unrelated publications.
Protocols differ between the studies behind these lines. pEC50, pIC50, pKd: −log10 of the molar value.
PPARG: Peroxisome proliferator-activated receptor gamma (PPARG, Homo sapiens, UniProt P37231)
HDAC5: Histone deacetylase 5 (HDAC5, Homo sapiens, UniProt Q9UQL6)
CHEK1: Serine/threonine-protein kinase Chk1 (CHEK1, Homo sapiens, UniProt O14757)

| Structure (SMILES) | target | assay | setting | quantity | value |
| --- | --- | --- | --- | --- | --- |
| Cc1cc2nc3c(=O)[nH]c(=O)nc-3n(C[C@H](O)[C@H](O)[C@H](O)COP(=O)(O)OP(=O)(O)OC[C@H]3O[C@@H](n4cnc5c(N)ncnc54)[C@H](O)[C@@H]3O)c2cc1C | YTH domain-containing family protein 2 (YTHDF2, Homo sapiens, UniProt Q9Y5A9) | binding | lysate | pKd | 7.21 |
| CCOCc1nc(O)c(-c2nnc(Cc3ccc(Cl)cn3)o2)c(O)c1-c1c(OC)cccc1OC | Apelin receptor (Rattus norvegicus, UniProt Q9JHG3) | cAMP, agonist | – | pEC50 | 10.70 |
| CSCC[C@H](NC(=O)[C@H](CCC(=O)O)NC(=O)[C@@H]1CCCN1C(=O)[C@@H](NC(=O)[C@@H]1CCCN1)[C@@H](C)O)C(=O)N[C@@H](CCCNC(=N)N)C(=O)N[C@@H](CCC(=O)O)C(=O)N[C@@H](CCCCN)C(=O)N[C@@H](CC(C)C)C(=O)N[C@H]1CSSC[C@@H]2NC(=O)[C@@H](NC(=O)[C@H](Cc3ccc(O)cc3)NC(=O)[C@H](CCCNC(=N)N)NC(=O)[C@H](C)NC(=O)[C@@H]3CCCN3C(=O)[C@H](CC(N)=O)NC(=O)[C@@H](NC(=O)[C@H](C)NC(=O)[C@H](C)NC(=O)[C@H](C)N)[C@@H](C)O)CSSC[C@H](NC(=O)CNC(=O)[C@H](CO)NC(=O)[C@H](CC(C)C)NC2=O)C(=O)N[C@@H]([C@@H](C)O)C(=O)N[C@@H](CCC(N)=O)C(=O)N[C@@H](CCC(N)=O)C(=O)N[C@@H](CC(=O)O)C(=O)N[C@@H](CC(C)C)C(=O)N[C@@H](CC(C)C)C(=O)N[C@@H]([C@@H](C)O)C(=O)N[C@@H](CC(C)C)C(=O)N[C@H](C(=O)N2CCC[C@H]2C(=O)N[C@@H](Cc2ccc(O)cc2)C(=O)O)CSSC[C@@H](C(=O)NCC(=O)NCC(=O)N2CCC[C@H]2C(=O)N[C@@H](CCCNC(=N)N)C(=O)N[C@@H](Cc2c[nH]c3ccccc23)C(=O)N[C@@H](CO)C(=O)N[C@H](C(=O)N[C@@H](CCC(=O)O)C(=O)N[C@@H](C)C(=O)O)[C@@H](C)O)NC(=O)[C@H](C(C)C)NC(=O)[C@H](CCCNC(=N)N)NC(=O)[C@H](C(C)C)NC(=O)[C@H](CC(C)C)NC(=O)[C@H](C)NC(=O)[C@H](CCCNC(=N)N)NC(=O)[C@H](C(C)C)NC(=O)[C@H](Cc2ccccc2)NC(=O)[C@H](Cc2c[nH]cn2)NC(=O)[C@H](Cc2c[nH]cn2)NC(=O)CNC1=O | Relaxin receptor 2 (RXFP2, Homo sapiens, UniProt Q8WXD0) | cAMP, agonist | – | pEC50 | 10.78 |
| Cc1ccc(-c2ccc(F)cc2COc2ccc(CCC(=O)O)cc2)cc1 | PPARG | reporter gene, agonist, luciferase | – | pEC50 | < 4.00 |
| CC(C)(Oc1ccc(CCNC(=O)c2ccc(Cl)cc2)cc1)C(=O)O | PPARG | binding, ITC | – | pKd | 4.52 |
| CCCCOc1nc(N)c2[nH]c(=O)n(CCN)c2n1 | Toll-like receptor 8 (TLR8, Homo sapiens, UniProt Q9NR97) | reporter gene, agonist | – | pEC50 | 3.68 |
| COc1ccc(-c2nsc(NC(=O)[C@@H]3C[C@H]3C)c2C)cc1 | Metabotropic glutamate receptor 5 (GRM5, Homo sapiens, UniProt P41594) | calcium signal, agonist | – | pEC50 | < 4.60 |
| CCN(CC)Cc1ccc2cc(COC(=O)Nc3ccc(C(=O)NO)cc3)ccc2c1 | HDAC5 | cell-free assay | – | pKd | < 4.52 |
| COC(=O)Cc1ccc2c(c1)NC(=O)c1ccc(-c3cc(OC)ncc3C)cc1N2 | CHEK1 | enzyme activity, inhibitor | – | pIC50 | 8.11 |
| C#Cc1cccc(Nc2ncnc3cc(OC)c(OCCCCCCC(=O)NO)cc23)c1 | HDAC5 | cell-free assay | – | pKd | < 4.52 |
| COC(=O)Cc1ccc2c(c1)NC(=O)c1cc(C)c(-c3ccc([N+](=O)[O-])c(OC)c3)cc1N2 | CHEK1 | enzyme activity, inhibitor | – | pIC50 | 7.31 |
| Cc1cnc(-c2ccc(-c3ccc(NC(=O)Nc4c(F)cc(F)cc4F)cc3F)c3c2C(=O)NC3)[nH]1 | Discoidin domain-containing receptor 2 (DDR2, Homo sapiens, UniProt Q16832) | binding, competition with immobilised ligand | – | pKd | 8.52 |
| OCc1ccc2c(c1)-c1n[nH]c(-c3ccc(-c4ccc(O)cc4)cc3)c1C2 | CHEK1 | enzyme activity, inhibitor | – | pIC50 | 8.36 |
| c1ccc2c(Oc3nc(Nc4ccc(N5CCOCC5)cc4)c4ncn(C5CCCCC5)c4n3)cccc2c1 | Protein smoothened (SMO, Homo sapiens, UniProt Q99835) | GTPγS binding, agonist, radiometric | cell membranes | pEC50 | 6.64 |
| COc1cc(NC(=O)CCCCCCC(=O)O)c(Cl)cc1NC(=O)Nc1cnc(C#N)cn1 | CHEK1 | enzyme activity, inhibitor | – | pIC50 | 7.24 |
| Cc1noc(C)c1-c1ccc(-c2nc3cnccn3c2NC(C)(C)C)cc1 | Bromodomain and PHD finger-containing protein 3 (BRPF3, Homo sapiens, UniProt Q9ULD4) | cell-free assay, competition with immobilised ligand | – | pKd | 4.40 |
